Compound activity (PubChem)
TRPC4 potent – allosterically enhances the mouse TRPC4 cation channel; Q9QUQ5; HEK293 TRPC4beta/mu-opioid, DAMGO EC20, Fluo-4 Ca2+ flux; hits give high values; B-score at 10 µM; actives 0.42% (n = 310,000); AID 2227;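 active = B-score of calcium response area above 5 SD of library B-scores, with initial fluorescence ratio within 5 SD of library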;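 note: B-score of integrated fluorescence ratio over time as area under calcium response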
Target sequence (Q9QUQ5 whole entry, looked up): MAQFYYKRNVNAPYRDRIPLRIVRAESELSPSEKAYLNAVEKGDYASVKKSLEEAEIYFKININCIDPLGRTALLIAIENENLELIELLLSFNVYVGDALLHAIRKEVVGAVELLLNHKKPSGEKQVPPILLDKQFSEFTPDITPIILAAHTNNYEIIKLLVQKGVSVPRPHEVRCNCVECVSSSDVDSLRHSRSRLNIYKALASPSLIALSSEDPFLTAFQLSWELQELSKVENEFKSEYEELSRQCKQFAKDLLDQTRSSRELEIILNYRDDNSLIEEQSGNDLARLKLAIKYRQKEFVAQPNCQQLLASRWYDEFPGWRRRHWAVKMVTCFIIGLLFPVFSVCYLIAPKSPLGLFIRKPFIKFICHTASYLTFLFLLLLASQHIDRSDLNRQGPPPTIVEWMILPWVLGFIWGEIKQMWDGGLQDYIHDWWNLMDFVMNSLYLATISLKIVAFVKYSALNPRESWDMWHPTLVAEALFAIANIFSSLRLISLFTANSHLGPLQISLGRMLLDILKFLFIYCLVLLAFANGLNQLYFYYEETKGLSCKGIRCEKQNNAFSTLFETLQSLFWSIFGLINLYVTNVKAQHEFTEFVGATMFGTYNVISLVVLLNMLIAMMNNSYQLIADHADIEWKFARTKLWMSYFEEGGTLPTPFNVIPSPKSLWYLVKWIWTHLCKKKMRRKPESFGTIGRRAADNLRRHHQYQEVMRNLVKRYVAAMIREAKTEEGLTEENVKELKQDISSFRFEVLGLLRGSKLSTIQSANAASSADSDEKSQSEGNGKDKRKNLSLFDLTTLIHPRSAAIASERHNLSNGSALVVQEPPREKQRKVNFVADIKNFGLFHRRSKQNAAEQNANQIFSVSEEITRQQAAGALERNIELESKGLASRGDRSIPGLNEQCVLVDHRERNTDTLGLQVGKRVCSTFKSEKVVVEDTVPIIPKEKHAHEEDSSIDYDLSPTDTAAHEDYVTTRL
TRPC4 inh – inhibitors of mouse TRPC4 channel; Q9QUQ5; HEK293 TRPC4beta/mu-opioid, DAMGO-evoked Fluo4 calcium flux; hits give low values; B-score at 10 µM; actives 0.39% (n = 300,000);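 active = B-score over 3 SD under the library average, no early fluorescence shift, positive overall ratio signal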
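Assay system: TRPC4beta/mu-opioid receptor HEK293 cell line; compound dosing: single concentration per test compound; detection: Fluo4 Ca2+ flux fluorescence; evaluation: per-well B score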
Kir21 block – blocks the mouse Kir2.1 inward-rectifier potassium channel; actives 0.85% (n = 310,000); HEK293-Kir2.1, FluxOR thallium flux fluorescence; hits give low values; B-score at 10 µM;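 active = fluorescence ratio B-score at or below minus 3 SD of library scores, with starting-brightness B-score within 2 SD, cut at about -4.2 in these data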;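 note: channel flux triggered by added potassium and thallium sulfate stimulus; B-score of peak minus minimum fluorescence over baseline after thallium stimulus; more negative B-score means stronger Kir2.1 block with less thallium influx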
TRPC6 inhibitor – blocks the mouse TRPC6 cation channel; actives 1.1% (n = 310,000); HEK293-TRPC6, membrane potential dye, ACh-evoked depolarization; hits give low values; B-score at 10 µM; AID 2553; Q61143;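 active = B-score under library mean minus 3 SD, initial fluorescence not abnormally high, positive integrated signal ratio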;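 note: B-score derived from integrated fluorescence ratio over the kinetic read; more negative B-score means stronger inhibition of depolarization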
TRPC6 act – mouse TRPC6 channel activation; HEK293-TRPC6 membrane potential dye fluorescence; hits give high values; actives 0.13% (n = 310,000); B-score at 10 µM; AID 2550; Q61143;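 active = B-score of the integrated fluorescence ratio above library mean plus 3 SD, and starting fluorescence ratio within library mean plus 5 SD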;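 note: higher score means more depolarization so channel activation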
TRPC4 act – opens the mouse TRPC4 cation channel; Q9QUQ5; HEK293 TRPC4beta/mu-opioid, Fluo4 calcium fluorescence; hits give high values; B-score at 10 µM; actives 0.49% (n = 310,000); AID 2237;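 active = B-score above 5 SD of library B-scores, and initial fluorescence ratio not above library mean plus 5 SD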;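 note: positive B-score marks a calcium rise read as TRPC4 activation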
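Material: TRPC4beta and mu-opioid receptor HEK293 stable cells | Incubation: 45 min room-temperature Fluo4 loading, 110 s read | Detection: Kinetic Fluo4 calcium fluorescence | Measure: Integrated baseline-normalised fluorescence ratio, converted to per-well B score | Benchmarks: Low control buffer alone, high control maximal DAMGO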
An asterisk follows results filed as active; i = inactive. An excerpt weighted towards active compounds, which were near 2.9% of everything screened.

SMILES	TRPC4 potent	TRPC4 inh	Kir21 block	TRPC6 inhibitor	TRPC6 act	TRPC4 act
CCOC(=O)c1c(C)oc2c1c(CN1CCN(C(=O)OCC)CC1)c(O)c1ccccc12	i	i	-0.03	i	i	i
CCCC(=O)Nc1ccc(NC(=O)c2ccccn2)cn1	i	i	-0.37	i	i	i
O=C(NC(=S)NNC(=O)c1cccs1)c1ccccc1	i	i	-0.3	i	i	82*
CC(=O)Nc1ccc(S(=O)(=O)Nc2nc3ccccc3nc2N2CCCCCC2)cc1	12*	i	1.1	i	i	i
CCn1c(N2CCN(S(=O)(=O)CC)CC2)nc2ccccc21	i	i	-0.88	i	i	126*
COc1ccccc1-n1c(=O)c2c3c(sc2n2c(=S)[nH]nc12)CCC3	i	i	1.2	i	i	i
Cc1cc2ncn(CCC(=O)NC(C)(C)C)c2cc1C	i	i	0.3	i	i	i
CC(C)c1cc(-c2cc(C(=O)NCc3ccccc3)on2)nc(NCC2CC2)n1	10*	i	2.1	i	i	i
CC(N=C1CC(C)(C)CC(=O)/C1=C(/O)CCCN1C(=O)c2ccccc2C1=O)C(=O)O (configuration not stated)	i	i	-0.11	i	i	i
CCCN(CCC)C(=O)Cc1coc2ccc3ccccc3c12	10*	i	-4.5*	i	i	i
O=C(COc1ccc(Br)cc1)c1ccc2c(c1)CCCC2	12*	i	0.65	i	i	i
CCC[C@H]1COCCS(=O)(=O)N1Cc1ccc(Br)cc1	i	i	-6.1*	i	i	i
Cn1cnc([N+](=O)[O-])c1S(=O)(=O)c1ccc(Cl)cc1	i	i	-6.8*	i	i	i
COc1cc(CNCCO)cc(Cl)c1OCc1ccc(Cl)cc1Cl	i	i	-11*	i	i	i
CC(=N)c1c(O)c2ccccc2oc1=O	i	i	0.36	i	i	i
N#CC1=C(N)c2ccccc2CC12CCCCC2	i	i	0.65	i	i	i
O=C(C1COc2ccccc2O1)N1CCN(Cc2ccc(Br)cc2F)CC1 (configuration not stated)	i	i	0.62	i	i	i
CC(c1ccon1)N(C)C(=O)CCc1nnc(C2(c3ccc(Cl)cc3)CCC2)o1 (configuration not stated)	i	i	-4.9*	i	i	i
Cc1ccc(C(CCN(Cc2ccccc2)C(=O)c2ccco2)c2ccco2)cc1 (configuration not stated)	i	i	0.33	i	i	i
Cc1ccc(S(=O)(=O)Cc2ccc(C(=O)N3CCN(c4cc(C)ccc4C)CC3)o2)cc1	i	i	0.49	i	i	i
Cc1ccnc(NC(=O)C2CC(=O)N(Cc3ccccc3)C2)c1 (configuration not stated)	i	i	-0.04	i	i	i
O=C(CSc1nnc(-c2cccs2)o1)Nc1cccc(S(=O)(=O)N2CCCCC2)c1	i	i	0.06	i	i	i
Cc1ccc(O)c(NC(=O)c2cc3nc4c(c(C(F)(F)F)n3n2)CCc2ccccc2-4)c1	i	i	-1.4	i	i	i
CC(C)CNC(=S)N1CCN(c2nc3ccccc3s2)CC1	i	i	-0.09	i	i	i
Cc1ccc(OCC(=O)NNC(=S)NC(=O)c2ccc(Br)o2)c(C)c1	20*	-6*	-0.27	i	i	69*
SMILES	TRPC4 potent	TRPC4 inh	Kir21 block	TRPC6 inhibitor	TRPC6 act	TRPC4 act
COc1ccc(-c2nc(CSCC(=O)NCCC3=CCCCC3)c(C)o2)cc1OC	i	i	-5.1*	i	i	i
Cc1cccc(OCCCc2c(C)n[nH]c2C)c1	i	-6*	-1.1	i	i	i
Cc1c(C(=O)OCCOc2ccc(Br)cc2)sc(=S)n1C	11*	i	0.07	i	i	i
COc1ccc(CN2CCC(N(CCc3ccccc3)Cc3ccccc3)CC2)c(OC)c1	i	i	-4.7*	i	i	143*
COc1ccc(CNC(=O)C(C)NCc2ccc(S(N)(=O)=O)cc2)cc1 (configuration not stated)	i	-8*	0.01	i	i	i
CC1(C)CC(=O)C(C=NCCN2CCN(C3CC(=O)N(c4cccc(Br)c4)C3=O)CC2)=C(O)C1 (configuration not stated)	29*	i	-0.21	i	i	i
Cc1cccc(NC(=O)CSCc2c(C)noc2C)c1C	i	i	0.05	i	i	i
CCN(CC)CCNC(=O)c1ccc2c(=O)n(CCc3ccccc3)c(=O)[nH]c2c1	i	i	0.58	i	i	i
CCOC(=O)Nc1c(O)ccc2oc(C)c(-c3ccccc3)c12	i	i	-15*	i	i	i
CCN(CC)Cc1nc2c(c(=O)[nH]1)C(CC)(CC)Cc1ccccc1-2	i	i	0.32	i	i	i
COc1cccc(NC(=O)CSc2nc3c(sc4ccccc43)c(=O)n2CCN(C)C)c1	i	i	-0.65	i	i	i
O=C(O)CCS(=O)(=O)c1ccccc1Cl	i	i	-0.36	i	i	i
COc1cccc(NC(=O)c2ccc(NCCCN3CC(C)CC(C)C3)c([N+](=O)[O-])c2)c1 (configuration not stated)	14*	i	0.99	i	i	i
c1ccc(CCN=C2CCCc3c2[nH]c2ccccc32)cc1	i	i	-12*	i	i	155*
CC(=O)Nc1ccc(SCC(=O)Nc2ccccc2-c2ccccc2)cc1	i	i	-4.3*	i	i	i
COc1cccc(NC(=O)C(NCCc2ccc(S(N)(=O)=O)cc2)c2ccccc2)c1 (configuration not stated)	i	i	-1.2	i	i	i
CC(C)c1ccc(NC(=O)C2=NNC(=O)CC2)cc1	i	i	0.28	i	i	i
COc1ccc(-c2noc(CN3CCCCC3c3nccn3C)n2)cc1 (configuration not stated)	i	i	0.48	i	i	i
